The text below walks through data of ChEMBL document CHEMBL1250540, “Design, synthesis, and binding of homologated truncated 4'-thioadenosine derivatives at the human A3 adenosine receptors” (Bioorg Med Chem, 2010).

For orientation: inhibition means the share of the control response that was lost under treatment. The low end stands for little suppression, the high end for strong suppression.

Holding throughout (assay type): cell-based
Experiment [1] has as its target T1, Adenosine receptor A1 (Homo sapiens) (UniProt P30542).
T1 sequence (whole entry): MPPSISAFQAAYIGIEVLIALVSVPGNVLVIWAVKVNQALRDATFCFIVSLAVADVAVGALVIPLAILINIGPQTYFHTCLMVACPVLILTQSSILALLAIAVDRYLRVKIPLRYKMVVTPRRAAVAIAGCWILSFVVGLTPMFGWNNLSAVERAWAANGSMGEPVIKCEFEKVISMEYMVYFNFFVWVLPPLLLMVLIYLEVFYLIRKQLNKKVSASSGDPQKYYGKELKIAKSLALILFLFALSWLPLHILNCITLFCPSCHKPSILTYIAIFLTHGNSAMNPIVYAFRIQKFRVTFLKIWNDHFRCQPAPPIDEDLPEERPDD
Description: Displacement of [3H]R-PIA from human adenosine A1 receptor expressed CHO cells at 10 uM after 60 mins by gamma counting relative to NECA. The gist of the method:
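Membranes from CHO cells stably expressing human A1AR were incubated with 1 nM [3H]PIA at 25 °C for 60 min in 50 mM Tris–HCl (pH 7.4) with 10 mM MgCl2. Nonspecific binding was defined with CPA. Results are mean ± sem, n = 3–5.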
Background: Loss of bound radioactivity is the signal in a displacement assay; it reports binding, not function.

For experiment [2], the target named is T2, Adenosine receptor A3 (Homo sapiens) (UniProt P0DMS8).
T2 sequence (whole entry): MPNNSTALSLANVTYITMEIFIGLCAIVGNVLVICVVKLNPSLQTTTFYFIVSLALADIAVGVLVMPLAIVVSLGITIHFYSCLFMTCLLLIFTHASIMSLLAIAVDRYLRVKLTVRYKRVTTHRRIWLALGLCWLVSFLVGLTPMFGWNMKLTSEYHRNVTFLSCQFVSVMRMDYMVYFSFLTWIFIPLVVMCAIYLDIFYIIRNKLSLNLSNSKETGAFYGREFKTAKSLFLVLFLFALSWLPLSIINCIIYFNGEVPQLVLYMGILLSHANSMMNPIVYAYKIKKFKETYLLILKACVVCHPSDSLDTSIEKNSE
Description: Displacement of [125I]I-AB-MECA from human adenosine A3 receptor expressed CHO cells at 10 uM after 60 mins by gamma counting relative to NECA. The gist of the method:
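Competition binding used membranes from CHO cells stably expressing human A3AR with 0.5 nM [125I]I-AB-MECA and test nucleoside in 50 mM Tris–HCl (pH 7.4) with 10 mM MgCl2 and 1 mM EDTA, at 25 °C for 60 min. Nonspecific binding was defined with Cl-IB-MECA. Percent inhibition was taken at a single concentration. Results are mean ± sem, n = 3–5.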

For experiment [3], the target named is Adenosine receptor A2a (Homo sapiens) (UniProt P29274). Kind of experiment: Displacement of [3H]CGS 21680 from human adenosine A2A receptor expressed HEK293 cells at 10 uM after 60 mins by gamma counting relative to NECA. The gist of the method:
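Membranes from HEK-293 cells stably expressing human A2AAR were incubated with 15 nM [3H]CGS21680 at 25 °C for 60 min in 50 mM Tris–HCl (pH 7.4) with 10 mM MgCl2. Incubation was stopped by GF/B filtration. Results are mean ± sem, n = 3–5.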

Adenosine receptor A2a (Homo sapiens), sequence (P29274 whole entry): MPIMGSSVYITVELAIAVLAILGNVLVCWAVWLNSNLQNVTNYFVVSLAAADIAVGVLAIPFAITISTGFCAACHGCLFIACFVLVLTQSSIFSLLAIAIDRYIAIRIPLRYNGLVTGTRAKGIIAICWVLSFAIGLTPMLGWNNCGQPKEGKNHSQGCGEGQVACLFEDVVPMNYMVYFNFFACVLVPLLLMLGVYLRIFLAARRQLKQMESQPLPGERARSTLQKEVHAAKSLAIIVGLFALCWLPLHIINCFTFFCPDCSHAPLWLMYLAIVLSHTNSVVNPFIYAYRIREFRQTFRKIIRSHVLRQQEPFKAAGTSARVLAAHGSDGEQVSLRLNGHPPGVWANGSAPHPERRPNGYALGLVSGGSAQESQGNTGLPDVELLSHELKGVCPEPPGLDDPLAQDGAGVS

For `O[C@@H]1[C@H](O)CS[C@H]1Cn1cnc2c(NCc3cccc(Cl)c3)ncnc21`, the inhibition in experiment [1] turned out to be 3.3%; in experiment [2], 8.9%; in experiment [3], 13%.
The corresponding values for `O[C@@H]1[C@H](O)CS[C@H]1Cn1cnc2c(NCc3cccc(I)c3)nc(Cl)nc21` are 16.4%, 10% and 18.4%.
In the case of `O[C@@H]1[C@H](O)CS[C@H]1Cn1cnc2c(NCc3cccc(Br)c3)ncnc21`, the values for the inhibition in experiment [1], in experiment [2] and in experiment [3] were 6.6%, 6.1% and 25.8%, respectively.
The corresponding values for `O[C@@H]1[C@H](O)CS[C@H]1Cn1cnc2c(NCc3cccc(I)c3)ncnc21` are 9.6%, 13.9% and 18.2%.
The corresponding values for `O[C@@H]1[C@H](O)CS[C@H]1Cn1cnc2c(NCc3cccc(F)c3)ncnc21` are 0.3%, 8.7% and 14%.
The corresponding values for `O[C@@H]1[C@H](O)CS[C@H]1Cn1cnc2c(NCc3cccc(Cl)c3)nc(Cl)nc21` are 3.2%, 13.6% and 11%.
Turning to `O[C@@H]1[C@H](O)CS[C@H]1Cn1cnc2c(NCc3cccc(Br)c3)nc(Cl)nc21`, the values for the inhibition in experiment [1], in experiment [2] and in experiment [3] were 23.6%, 21% and 2%, respectively.
The corresponding values for `O[C@@H]1[C@H](O)CS[C@H]1Cn1cnc2c(NCc3cccc(F)c3)nc(Cl)nc21` are 7.9%, 17.6% and 12%.
